Experiments:
[1] = Volume of distribution at steady state in CD-1 mouse at 1 mg/kg, iv or 5 mg/kg, po by LC-MS/MS method; type: ADME, organism-based; details: in vivo, read-out: Vdss
In short: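 Female CD-1 mice, 6–9 weeks old, n=3 per route. Dosing was 1 mg/kg i.v. in PEG400/water 35/65 or 5 mg/kg p.o. in 0.5% methylcellulose/0.2% Tween 80. Serial tail-nick blood was taken to 24 h and diluted in EDTA water. Quantified by LC-MS/MS (MRM, positive ESI), LLOQ 0.002 μM.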

[2] = Volume of distribution at steady state in Sprague-Dawley rat at 1 mg/kg, iv or 5 mg/kg, po by LC-MS/MS method; type: ADME, organism-based; details: in vivo, read-out: Vdss
In short: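 Male Sprague-Dawley rats, 6–9 weeks old, n=3 per route. Dosing was 1 mg/kg i.v. in PEG400/water 35/65 or 5 mg/kg p.o. in 0.5% methylcellulose/0.2% Tween 80; the p.o. group was fasted overnight. Catheter blood was taken at 0.033–24 h into K2EDTA and processed to plasma. Quantified by LC-MS/MS.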

[3] = biological target: T1, CREB-binding protein (Homo sapiens, UniProt Q92793); assay: Displacement of biotinylated histone H3K14 peptide ligand from human recombinant His-tagged CBP measured after 10 mins by TR-FRET assay
T1 sequence (Q92793 whole entry): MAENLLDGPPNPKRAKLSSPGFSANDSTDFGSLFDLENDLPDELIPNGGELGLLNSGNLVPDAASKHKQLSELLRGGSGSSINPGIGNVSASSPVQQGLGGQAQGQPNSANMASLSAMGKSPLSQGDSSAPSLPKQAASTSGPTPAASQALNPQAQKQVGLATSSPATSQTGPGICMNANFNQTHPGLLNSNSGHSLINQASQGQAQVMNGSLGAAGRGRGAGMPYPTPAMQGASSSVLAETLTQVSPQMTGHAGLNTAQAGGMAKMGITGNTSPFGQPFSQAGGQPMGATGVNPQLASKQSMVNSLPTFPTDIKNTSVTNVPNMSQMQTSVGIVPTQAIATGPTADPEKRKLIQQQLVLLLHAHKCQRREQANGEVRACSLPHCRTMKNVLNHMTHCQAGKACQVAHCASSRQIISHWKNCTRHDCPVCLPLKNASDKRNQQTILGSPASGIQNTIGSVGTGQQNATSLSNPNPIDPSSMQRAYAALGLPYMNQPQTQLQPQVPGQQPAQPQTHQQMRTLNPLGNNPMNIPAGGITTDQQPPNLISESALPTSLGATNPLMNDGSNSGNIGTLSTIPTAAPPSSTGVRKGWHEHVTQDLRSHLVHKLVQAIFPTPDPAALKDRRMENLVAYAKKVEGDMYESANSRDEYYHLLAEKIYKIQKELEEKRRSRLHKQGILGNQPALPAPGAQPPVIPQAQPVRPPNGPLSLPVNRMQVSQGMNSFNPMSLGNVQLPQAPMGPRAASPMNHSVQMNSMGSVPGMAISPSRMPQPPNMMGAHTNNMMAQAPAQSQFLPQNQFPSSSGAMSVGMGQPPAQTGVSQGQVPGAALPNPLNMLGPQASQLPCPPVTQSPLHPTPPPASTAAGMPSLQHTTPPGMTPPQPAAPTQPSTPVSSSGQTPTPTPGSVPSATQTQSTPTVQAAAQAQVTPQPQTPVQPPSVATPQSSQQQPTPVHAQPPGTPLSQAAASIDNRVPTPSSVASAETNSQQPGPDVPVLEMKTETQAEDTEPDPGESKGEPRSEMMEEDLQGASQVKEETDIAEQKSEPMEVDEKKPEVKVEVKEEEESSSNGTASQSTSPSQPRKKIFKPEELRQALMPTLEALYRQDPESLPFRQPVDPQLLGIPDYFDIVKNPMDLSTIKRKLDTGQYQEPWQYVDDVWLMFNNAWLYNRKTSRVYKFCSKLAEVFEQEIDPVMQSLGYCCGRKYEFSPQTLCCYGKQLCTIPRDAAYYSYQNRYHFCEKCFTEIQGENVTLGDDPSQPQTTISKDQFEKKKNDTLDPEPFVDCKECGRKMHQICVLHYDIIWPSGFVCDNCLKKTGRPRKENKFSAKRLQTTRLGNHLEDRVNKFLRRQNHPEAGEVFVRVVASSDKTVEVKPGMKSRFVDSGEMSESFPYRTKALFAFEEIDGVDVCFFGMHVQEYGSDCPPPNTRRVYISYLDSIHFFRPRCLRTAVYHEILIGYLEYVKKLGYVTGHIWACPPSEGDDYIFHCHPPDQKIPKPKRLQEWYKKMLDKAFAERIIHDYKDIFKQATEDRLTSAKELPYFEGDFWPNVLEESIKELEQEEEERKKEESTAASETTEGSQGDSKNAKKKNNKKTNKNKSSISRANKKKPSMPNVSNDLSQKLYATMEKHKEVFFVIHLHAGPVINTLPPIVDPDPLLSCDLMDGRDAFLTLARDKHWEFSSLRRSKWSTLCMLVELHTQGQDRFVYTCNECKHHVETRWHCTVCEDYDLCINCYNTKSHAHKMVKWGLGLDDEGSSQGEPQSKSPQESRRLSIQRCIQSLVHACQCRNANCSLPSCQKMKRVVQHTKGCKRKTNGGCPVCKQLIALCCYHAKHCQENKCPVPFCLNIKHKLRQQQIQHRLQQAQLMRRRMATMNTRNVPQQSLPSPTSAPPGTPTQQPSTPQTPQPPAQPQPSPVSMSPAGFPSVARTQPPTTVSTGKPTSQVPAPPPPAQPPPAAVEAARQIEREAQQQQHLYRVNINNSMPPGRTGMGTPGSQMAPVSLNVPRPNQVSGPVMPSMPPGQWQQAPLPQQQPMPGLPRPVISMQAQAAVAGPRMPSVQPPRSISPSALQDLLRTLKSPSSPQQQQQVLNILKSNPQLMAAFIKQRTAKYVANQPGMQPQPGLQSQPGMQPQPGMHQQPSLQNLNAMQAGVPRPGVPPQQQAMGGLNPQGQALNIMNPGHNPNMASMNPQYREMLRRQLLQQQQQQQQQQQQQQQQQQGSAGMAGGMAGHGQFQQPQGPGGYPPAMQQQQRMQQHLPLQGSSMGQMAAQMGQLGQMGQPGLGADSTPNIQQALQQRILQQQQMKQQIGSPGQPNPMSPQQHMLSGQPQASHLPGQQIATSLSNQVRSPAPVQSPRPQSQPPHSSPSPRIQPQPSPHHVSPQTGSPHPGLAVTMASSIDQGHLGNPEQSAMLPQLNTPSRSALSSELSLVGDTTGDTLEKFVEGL

[4] = species: Homo sapiens; assay: Selectivity ratio of IC50 for human recombinant His-tagged BRD4 bromodomain-1 to IC50 for recombinant His-tagged human CBP […]
In short: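 TR-FRET competition binding: recombinant His-tagged bromodomains bind a biotinylated small-molecule ligand, and competing compound lowers the signal. IC50s are geometric means of at least two determinations. Selectivity is BRD4(1) IC50 (nM) divided by CBP IC50 (nM).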

[5] = biological target: T1, CREB-binding protein; assay: Inhibition of CBP in human MV-4-11 cells assessed as decrease in MYC expression incubated for 4 hrs measured by luminescence method; type: cell-based
[6] = biological target: Bromodomain-containing protein 4 (Homo sapiens, UniProt O60885); assay: Displacement of biotinylated histone H3K14 peptide ligand from human recombinant His-tagged BRD4 bromodomain-2 measured after 10 mins by TR-FRET assay
[7] = biological target: Bromodomain-containing protein 8 (Homo sapiens, UniProt Q9H0E9); assay: Displacement of biotinylated histone H3K14 peptide ligand from recombinant His-tagged BRD8 bromodomain-1 (unknown origin) measured after 10 mins by TR-FRET assay
Sequence of Bromodomain-containing protein 8 (Q9H0E9 whole entry): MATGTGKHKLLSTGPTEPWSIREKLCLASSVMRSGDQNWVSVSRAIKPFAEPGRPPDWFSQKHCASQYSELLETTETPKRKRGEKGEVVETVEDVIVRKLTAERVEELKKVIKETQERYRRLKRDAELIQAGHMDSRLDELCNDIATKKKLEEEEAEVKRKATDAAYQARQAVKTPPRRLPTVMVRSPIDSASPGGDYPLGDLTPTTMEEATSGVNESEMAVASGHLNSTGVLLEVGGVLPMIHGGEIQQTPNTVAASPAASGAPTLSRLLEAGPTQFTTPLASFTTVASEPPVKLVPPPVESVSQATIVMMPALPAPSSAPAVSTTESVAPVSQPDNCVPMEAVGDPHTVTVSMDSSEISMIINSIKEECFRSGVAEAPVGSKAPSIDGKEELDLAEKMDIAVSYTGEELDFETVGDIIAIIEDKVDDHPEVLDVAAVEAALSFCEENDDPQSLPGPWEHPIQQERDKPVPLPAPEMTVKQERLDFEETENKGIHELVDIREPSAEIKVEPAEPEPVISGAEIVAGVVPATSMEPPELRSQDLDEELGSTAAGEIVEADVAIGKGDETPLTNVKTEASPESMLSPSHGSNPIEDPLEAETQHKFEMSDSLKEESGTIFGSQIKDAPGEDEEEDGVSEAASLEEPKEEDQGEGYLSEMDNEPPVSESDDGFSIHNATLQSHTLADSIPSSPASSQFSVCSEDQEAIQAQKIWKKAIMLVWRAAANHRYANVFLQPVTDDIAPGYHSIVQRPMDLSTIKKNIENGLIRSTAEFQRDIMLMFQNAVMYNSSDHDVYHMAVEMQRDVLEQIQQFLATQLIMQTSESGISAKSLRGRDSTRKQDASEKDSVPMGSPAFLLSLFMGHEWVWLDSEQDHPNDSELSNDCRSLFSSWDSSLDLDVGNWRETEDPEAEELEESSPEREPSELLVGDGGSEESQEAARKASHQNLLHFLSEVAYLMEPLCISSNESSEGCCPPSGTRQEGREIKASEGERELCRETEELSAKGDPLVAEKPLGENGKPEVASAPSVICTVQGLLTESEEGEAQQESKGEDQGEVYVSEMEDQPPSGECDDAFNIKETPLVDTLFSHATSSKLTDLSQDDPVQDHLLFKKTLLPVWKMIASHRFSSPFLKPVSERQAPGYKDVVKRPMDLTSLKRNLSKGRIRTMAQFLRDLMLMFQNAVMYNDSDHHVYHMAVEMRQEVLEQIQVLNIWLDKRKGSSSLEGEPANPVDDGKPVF

[8] = biological target: Peregrin (Homo sapiens, UniProt P55201); assay: Displacement of biotinylated histone H3K14 peptide ligand from human recombinant His-tagged BRPF1 measured after 10 mins by TR-FRET assay
Sequence of Peregrin (P55201 whole entry): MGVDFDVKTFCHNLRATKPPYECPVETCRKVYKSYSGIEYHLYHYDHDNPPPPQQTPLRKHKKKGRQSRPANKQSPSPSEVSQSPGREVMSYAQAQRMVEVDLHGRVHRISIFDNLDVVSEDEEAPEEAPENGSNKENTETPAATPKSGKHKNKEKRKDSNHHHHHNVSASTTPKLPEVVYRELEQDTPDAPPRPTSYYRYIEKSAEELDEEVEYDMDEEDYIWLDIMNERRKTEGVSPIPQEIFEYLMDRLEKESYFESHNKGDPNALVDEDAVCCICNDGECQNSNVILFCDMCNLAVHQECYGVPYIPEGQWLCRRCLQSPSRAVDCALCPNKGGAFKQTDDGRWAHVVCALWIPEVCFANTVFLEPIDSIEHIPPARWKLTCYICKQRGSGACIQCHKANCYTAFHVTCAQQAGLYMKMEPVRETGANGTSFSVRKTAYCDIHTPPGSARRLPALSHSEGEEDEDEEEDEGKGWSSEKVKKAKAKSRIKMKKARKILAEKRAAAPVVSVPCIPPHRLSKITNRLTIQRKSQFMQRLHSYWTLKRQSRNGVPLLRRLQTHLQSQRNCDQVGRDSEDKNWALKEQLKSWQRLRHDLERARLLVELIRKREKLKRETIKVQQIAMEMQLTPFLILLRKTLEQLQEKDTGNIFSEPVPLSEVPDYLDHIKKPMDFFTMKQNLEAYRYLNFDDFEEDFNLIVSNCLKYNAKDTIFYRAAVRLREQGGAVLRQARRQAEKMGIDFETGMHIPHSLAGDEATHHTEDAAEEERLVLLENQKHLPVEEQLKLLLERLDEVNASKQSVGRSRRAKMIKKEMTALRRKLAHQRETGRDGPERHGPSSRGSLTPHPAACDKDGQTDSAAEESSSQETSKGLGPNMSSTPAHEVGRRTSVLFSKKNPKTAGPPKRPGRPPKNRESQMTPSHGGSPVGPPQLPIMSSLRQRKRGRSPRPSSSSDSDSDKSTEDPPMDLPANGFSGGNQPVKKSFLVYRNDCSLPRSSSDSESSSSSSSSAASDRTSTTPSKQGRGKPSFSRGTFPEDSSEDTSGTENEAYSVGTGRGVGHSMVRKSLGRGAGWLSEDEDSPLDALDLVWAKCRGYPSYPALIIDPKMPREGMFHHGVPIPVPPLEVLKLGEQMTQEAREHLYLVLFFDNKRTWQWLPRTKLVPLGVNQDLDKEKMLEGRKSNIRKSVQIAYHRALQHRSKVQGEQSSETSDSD

[9] = Apparent permeability from apical side to basolateral side in MDCK cells at 10 uM measured after 180 mins by LC-MS/MS analysis; type: ADME, cell-based, Canis lupus familiaris; details: dog
[10] = Protein binding in rat plasma at 5 uM incubated for 4 hrs measured by LC-MS/MS method; type: ADME, cell-free; details: read-out: PPB (converted)
[11] = Protein binding in dog plasma at 5 uM incubated for 4 hrs measured by LC-MS/MS method; type: ADME, cell-free, Canis lupus familiaris; details: read-out: PPB (converted)
[12] = Protein binding in cynomolgus monkey plasma at 5 uM incubated for 4 hrs measured by LC-MS/MS method; type: ADME, cell-free, Macaca fascicularis; details: read-out: PPB (converted)
[13] = Clearance in Sprague-Dawley rat at 1 mg/kg, iv or 5 mg/kg, po by LC-MS/MS method; type: ADME, organism-based; details: in vivo
In short: (§1)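 Male Sprague-Dawley rats, 6–9 weeks, n = 3 per route. Dosed 1 mg/kg i.v. in PEG400/water (35/65) or 5 mg/kg p.o. in 0.5% methylcellulose, 0.2% Tween 80; oral groups fasted overnight until 4 h post-dose. Catheter blood sampled 0.033–24 h into K2EDTA and spun to plasma. Analysed by non-validated LC-MS/MS.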

[14] = Clearance in beagle dog at 1 mg/kg, iv or 5 mg/kg, po by LC-MS/MS method; type: ADME, organism-based, Canis lupus familiaris; details: in vivo
In short: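 Non-naïve male beagle dogs, n = 3 per route. Dosed 1 mg/kg i.v. in EtOH/PEG400/water (20/15/65) or 5 mg/kg p.o. in 0.5% methylcellulose, 0.2% Tween 80; oral groups fasted overnight until 4 h post-dose. Peripheral blood taken pre-dose to 24 h and processed to K2EDTA plasma. Analysed by non-validated LC-MS/MS.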

[15] = Clearance in cynomolgus monkey at 1 mg/kg, iv or 5 mg/kg, po by LC-MS/MS method; type: ADME, organism-based, Macaca fascicularis; details: in vivo
In short: (§2)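 Non-naïve male cynomolgus monkeys, at least 2 years old, n = 3 per route. Given 1 mg/kg i.v. in EtOH/PEG400/water (20/15/65) or 5 mg/kg p.o. in 0.5% methylcellulose, 0.2% Tween 80; oral groups fasted. Plasma (K2EDTA) collected pre-dose to 24 h. Analysed by non-validated LC-MS/MS.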

[16] = Half life in Sprague-Dawley rat at 1 mg/kg, iv or 5 mg/kg, po by LC-MS/MS method; type: ADME, organism-based; details: in vivo; in short: as §1
[17] = Half life in cynomolgus monkey at 1 mg/kg, iv or 5 mg/kg, po by LC-MS/MS method; type: ADME, organism-based, Macaca fascicularis; details: in vivo; in short: as §2
[18] = Oral bioavailability in cynomolgus monkey at 5 mg/kg by LC-MS/MS method; type: ADME, organism-based, Macaca fascicularis; details: in vivo; in short: as §2
[19] = Volume of distribution at steady state in cynomolgus monkey at 1 mg/kg, iv or 5 mg/kg, po by LC-MS/MS method; type: ADME, organism-based, Macaca fascicularis; details: in vivo, read-out: Vdss
In short: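 Non-naïve male beagle dogs or cynomolgus monkeys, n=3 per route. Dosing was 1 mg/kg i.v. in EtOH/PEG400/water 20/15/65 or 5 mg/kg p.o. in 0.5% methylcellulose/0.2% Tween 80; the p.o. group was fasted overnight. Peripheral blood was taken pre-dose to 24 h into K2EDTA and processed to plasma. Quantified by LC-MS/MS.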

[20] = Cmax in Sprague-Dawley rat at 1 mg/kg, iv or 5 mg/kg, po by LC-MS/MS method; type: ADME, organism-based; details: in vivo; in short: as §1
[21] = Cytotoxicity against induced-Treg cells differentiated from human PBMC derived naive CD4-positive T cells assessed as effect on cell viability at 0.001 to 2 uM measured after 4 days by […] dye-based flow cytometry; details: 96 h
In short: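 Naïve CD4+ T cells from healthy-donor PBMC were differentiated to iTregs with anti-CD3, anti-CD28, rIL-2 (10 ng/ml) and rTGFβ in RPMI-1640 with 10% FCS. Compound was tested from 2 µM in 2-fold dilutions, with DMSO as control. Cells were harvested on day 4 and viability was scored by flow cytometry with a fixable viability dye.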

[22] = biological target: Cytochrome P450 1A2 (Homo sapiens, UniProt P05177); assay: Inhibition of CYP1A2 (unknown origin); type: ADME
[23] = biological target: Cytochrome P450 3A4 (Homo sapiens, UniProt P08684); assay: Inhibition of CYP3A4 (unknown origin); type: ADME

SMILES: CC(=O)N1CCc2c(c(N3CCCc4cc(-c5cnn(C)c5)c(C(F)F)cc43)nn2C2CCOCC2)C1
- Vd [1]: 0.81 L/kg
- Vd [2]: 0.81 L/kg
- IC50 [3]: 0.0011 µM
- Ratio IC50 [4]: 3820
- EC50 [5]: 0.014 µM
- IC50 [6]: > 20 µM
- IC50 [7]: > 20 µM
- IC50 [8]: > 20 µM
- Papp A→B at 3 h, 10 µM [9]: 15 ×10⁻⁶ cm/s
- fraction unbound at 4 h, 5 µM [10]: 0.12
- fraction unbound at 4 h, 5 µM [11]: 0.19
- fraction unbound at 4 h, 5 µM [12]: 0.21
- clearance [13]: 16 mL/min/kg
- clearance [14]: 4.6 mL/min/kg
- clearance [15]: 7.4 mL/min/kg
- half-life [16]: 0.66 h
- half-life [17]: 2.8 h
- bioavailability [18]: 39%
- Vd [19]: 1.4 L/kg
- Cmax [20]: 3.2 µM

SMILES: CNC(=O)N1CCc2c(c(N3CCCc4cc(-c5cnn(C)c5)c(C(F)F)cc43)nn2C2CCOCC2)C1
- Vd [1]: 0.6 L/kg
- Vd [2]: 0.64 L/kg
- Ratio IC50 [4]: 5420
- IC50 [7]: > 20 µM
- IC50 [8]: 4.6 µM
- Papp A→B at 3 h, 10 µM [9]: 19 ×10⁻⁶ cm/s
- fraction unbound at 4 h, 5 µM [10]: 0.06
- fraction unbound at 4 h, 5 µM [11]: 0.23
- fraction unbound at 4 h, 5 µM [12]: 0.22
- clearance [13]: 3.8 mL/min/kg
- clearance [14]: 4.8 mL/min/kg
- clearance [15]: 18 mL/min/kg
- half-life [16]: 3.7 h
- half-life [17]: 0.72 h
- bioavailability [18]: 28%
- Vd [19]: 1 L/kg
- Cmax [20]: 4.1 µM
- Activity [21]: Non-Toxic
- IC50 [22]: > 10 µM
- IC50 [23]: > 10 µM

From ChEMBL document CHEMBL4052814, “GNE-781, A Highly Advanced Potent and Selective Bromodomain Inhibitor of Cyclic Adenosine Monophosphate Response Element Binding Protein, Binding Protein (CBP)” (J Med Chem, 2017)
